Where “and” joins values, the source holds several entries; their conditions need not be identical. Equal entries are not always repeated. Calls of active or inactive are those of the source. No cut-off for these calls is given here.
Tests used:
[1] = Concentration which gives 20% increase in the force contraction in ferret papillary muscle; assay type: functional, Mustela putorius furo, Muscle tissue
Method in brief: (§1)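 Isolated ferret papillary muscle, force of contraction recorded over a dose-response range. C20 = concentration giving a 20% increase in contractile force. Single experiments reported individually; with three or more runs, mean and range given.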

[2] = species: Cavia porcellus; assay: Chronotropic effect of histamine at 5 ug/mL in guinea pig atrium; assay type: functional, Cardiac atrium
Method in brief: (§2)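 Spontaneously beating guinea pig right atria. Value is the concentration giving 50% of the chronotropic effect of histamine at 5 μg/mL, taken from dose-response curves. Reported as mean ± SEM of three separate dose-response determinations. Response sensitivity checked with cimetidine.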

[3] = system: Rattus norvegicus; assay: In vivo effect on gastric acid secretion in rat was determined after subcutaneous administration; assay type: functional; conditions: Stomach, sc
Method in brief: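 Rats, subcutaneous dosing, gastric acid secretion measured by the method of Hagiwara and co-workers. ED50 = dose giving a 50% increase in acid secretion over control. Mean ± SEM of three separate dose-response determinations.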

[4] = dp/dt value of the compound; assay type: functional
Method in brief: (§3)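 Pentobarbital-anesthetized guinea pigs with stomach ligated to contain gastric fluid. After 30 min stabilization, blood pressure, heart rate, LVEDP and LV dP/dtmax were recorded at 1-min intervals. Compound given by iv infusion for 60 min, then monitored 10 min more. Gastric contents were titrated against 0.1 N NaOH. Value is the average maximum % change from control in the 10 min after infusion, mean ± SEM.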

[5] = system: Cavia porcellus; assay: In vivo percent change total acid secretion in guinea pig was determined at a dose of 75 mg/kg/h; assay type: functional; method in brief: as §3
[6] = system: Cavia porcellus; assay: In vivo percent change airway overflow in guinea pig was determined at a dose of 75 mg/kg/h; assay type: functional
[7] = species: Mustela putorius furo; assay: (§4) In vitro inotropy blocking studies in ferret papillary muscle in the presence of 10 uM cimetidine; B-Blocked; assay type: functional, tissue-based; conditions: Muscle tissue
Method in brief: (§5)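 Ferret papillary muscle dose-response repeated in the presence of antagonist (cimetidine). A rise of at least 1 order of magnitude in the measured C20 was scored as a blocked inotropic response.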

[8] = system: Cavia porcellus; assay: In vivo percent change in heart rate in guinea pig was determined at a dose of 75 mg/kg/h; assay type: functional; method in brief: as §3
[9] = species: Mustela putorius furo; assay: (§6) In vitro inotropy blocking studies in ferret papillary muscle in the presence of 100 uM nadolol; NB-Not Blocked; assay type: functional, tissue-based; conditions: Muscle tissue
Method in brief: (§7)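 Ferret papillary muscle dose-response repeated in the presence of 100 μM nadolol. A rise of at least 1 order of magnitude in the measured C20 was scored as a blocked inotropic response.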

[10] = system: Cavia porcellus; assay: In vivo percent change in mean arterial pressure in guinea pig was determined at a dose of 75 mg/kg/h; assay type: functional, Artery; method in brief: as §3
[11] = species: Cavia porcellus; assay: Contractile response of histamine at 0.5 ug/mL in guinea pig ileum; assay type: functional
Method in brief: (§8)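 Isolated guinea pig ileum, H1 activity. Value is the concentration giving 50% of the contractile response of histamine at 0.5 μg/mL, taken from dose-response curves. Reported as mean ± SEM of three separate dose-response determinations. Response sensitivity checked with mepyramine.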

[12] = Concentration of compound which gives 20% increase in the force contraction in ferret papillary muscle.; assay type: functional, Mustela putorius furo, Muscle tissue
Method in brief: (§9)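 Ferret papillary muscle force of contraction. C20 is the concentration giving a 20% increase in force. Values come from individual experiments; where three or more runs were done, the mean and range are given. NR means not reached.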

[13] = species: Mustela putorius furo; assay: In vitro inotropy blocking studies in ferret papillary muscle in the presence of 100 uM nadolol; Blocked; assay type: functional, tissue-based; conditions: Muscle tissue; method in brief: as §7
[14] = system: Cavia porcellus; assay: In vivo percent change in air way overflow in guinea pig was determined at a dose of 10 mg/kg/hr; assay type: functional
[15] = system: Cavia porcellus; assay: In vivo percent change in mean arterial pressure in guinea pig was determined at a dose of 10 mg/kg/hr; assay type: functional, Artery; method in brief: as §3
[16] = dP/dt value of the compound; assay type: functional; set-up: unit not given here
[17] = species: Cavia porcellus; assay: Chronotropic effect of histamine at 5 ug/mL in guinea pig atrium; NR-Not reached; assay type: functional, Cardiac atrium
[18] = system: Cavia porcellus; assay: In vivo percent change in total acid secretion in guinea pig was determined at a dose of 10 mg/kg/hr; assay type: functional; method in brief: as §3
[19] = system: Rattus norvegicus; assay: In vivo effect on gastric acid secretion in rat was determined after subcutaneous administration; NC-No change; assay type: functional, organism-based; conditions: Stomach
Method in brief: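 Rats, subcutaneous dosing, gastric acid secretion stimulation. ED50 is the dose giving a 50% increase in acid secretion over control. Reported as mean ± SEM of three separate dose-response determinations.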

[20] = species: Mustela putorius furo; assay: In vitro inotropy blocking studies in ferret papillary muscle in the presence of 100 uM nadolol; B-Blocked; assay type: functional, tissue-based; conditions: Muscle tissue; method in brief: as §7
[21] = species: Mustela putorius furo; assay: In vitro inotropy blocking studies in ferret papillary muscle in the presence of 10 uM cimetidine; NB-Not Blocked; assay type: functional, tissue-based; conditions: Muscle tissue; method in brief: as §5
[22] = system: Cavia porcellus; assay: In vivo percent change in airway overflow in guinea pig was determined at a dose of 1 mg/kg/h; assay type: functional
[23] = system: Cavia porcellus; assay: In vivo percent change in total acid secretion in guinea pig was determined at a dose of 1 mg/kg/h; assay type: functional
[24] = species: Cavia porcellus; assay: In vitro contractile response of histamine at 0.5 ug/mL in guinea pig ileum; assay type: functional; method in brief: as §8
[25] = system: Cavia porcellus; assay: In vivo percent change in heart rate in guinea pig was determined at a dose of 1 mg/kg/h; assay type: functional
[26] = system: Cavia porcellus; assay: In vivo percent change in mean arterial pressure in guinea pig was determined at a dose of 1 mg/kg/h; assay type: functional, Artery
[27] = species: Mustela putorius furo; assay: as §6; assay type: functional, tissue-based; conditions: Muscle tissue; remark: listed apart in the source
Method in brief: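 Ferret papillary muscle inotropic dose-response curves repeated in the presence of each antagonist (nadolol at 100 μM). A rise in C20 of at least one order of magnitude was scored as a blocked response.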

[28] = species: Mustela putorius furo; assay: as §4; assay type: functional, tissue-based; conditions: Muscle tissue; remark: listed apart in the source
[29] = species: Cavia porcellus; assay: In vitro chronotropic effect of histamine at 5 ug/mL in guinea pig atrium; assay type: functional; conditions: Cardiac atrium; method in brief: as §2
[30] = system: Cavia porcellus; assay: In vivo percent change in airway overflow in guinea pig was determined at a dose of 7.5 mg/kg/h; assay type: functional
[31] = system: Cavia porcellus; assay: In vivo percent change in mean arterial pressure in guinea pig was determined at a dose of 7.5 mg/kg/h; assay type: functional, Artery
[32] = system: Cavia porcellus; assay: In vivo percent change in heart rate in guinea pig was determined at a dose of 7.5 mg/kg/h; assay type: functional
[33] = system: Cavia porcellus; assay: In vivo percent change in total acid secretion in guinea pig was determined at a dose of 7.5 mg/kg/h; assay type: functional
[34] = species: Mustela putorius furo; assay: Concentration of compound which gives 20% increase in the force contraction in ferret papillary muscle; NR-Not reached; assay type: functional, tissue-based; conditions: Muscle tissue; method in brief: as §1
[35] = species: Mustela putorius furo; assay: Concentration of compound which gives 20% increase in the force contraction in ferret papillary muscle;NR- Not reached; assay type: functional, tissue-based; conditions: Muscle tissue; method in brief: as §9
[36] = system: Cavia porcellus; assay: In vivo percent change in heart rate in guinea pig was determined at a dose of 10 mg/kg/hr; assay type: functional; method in brief: as §3
[37] = system: Cavia porcellus; assay: In vivo percent change in airway overflow in guinea pig was determined at a dose of 30 mg/kg/h; assay type: functional
[38] = system: Cavia porcellus; assay: In vivo percent change in heart rate in guinea pig was determined at a dose of 30 mg/kg/h; assay type: functional; method in brief: as §3
[39] = system: Cavia porcellus; assay: In vivo percent change in total acid secretion in guinea pig was determined at a dose of 30 mg/kg/h; assay type: functional; method in brief: as §3
[40] = Cavia porcellus, Ileum, read-out: EC50

c1coc(CNCCCc2c[nH]cn2)c1
C20 [1]: 33 uM l-1

c1ccc2c3c(ccc2c1)C(NCCc1c[nH]cn1)CCC3 (centres undefined)
C20 [1]: >10 uM l-1

CCCCCCCNCCc1c[nH]cn1
EC50 ([2]; Cavia porcellus, Cardiac atrium, read-out: EC50): 71 µM
ED50 [3]: 10.7 mg/kg
dP/dt [4]: 155
Change [5]: 220%
Change [6]: 150%
Activity [7]: Blocked
Change [8]: 14%
Activity [9]: Not blocked
Change [10]: 15%
EC50 [11, 40]: 7.88 µM
C20 [12]: 1 uM l-1

C(=C\c1ccccc1)/CCNCCc1c[nH]cn1
Activity [13]: Blocked
C20 [1]: 14 uM l-1 and 21 uM l-1

Cc1[nH]cnc1CCNCCNC(=O)c1ccc(NS(C)(=O)=O)cc1
C20 [1]: 20 uM l-1 and 40 uM l-1

CC(CCc1ccc(O)cc1)N(C)CCc1c[nH]cn1 (centres undefined)
Change [14]: 39%
Change [15]: 5%
dP/dt [16]: 29
EC50 [17]: Not reached
C20 [1]: 0.13 uM l-1 and 0.16 uM l-1
Change [18]: 22%
EC50 [11]: 128 uM l-1
ED50 [19]: inactive
Activity [20]: Blocked
Activity [21]: Not blocked

CCCCCCCN(C)CCc1c[nH]cn1
C20 [12]: >57 uM l-1

CN(C)CCCSC(=N)N [DIMAPRIT]
ED50 [3]: 3.1 mg/kg
Change [22]: 11%
Change [23]: 91%
EC50 [24]: 10.4 µM
dP/dt [16]: 93
Change [25]: 19%
Change [26]: -25%
Activity [27]: Not blocked
Activity [28]: Blocked
EC50 [29]: 4.6 µM

CC(CCc1ccc(O)cc1)NCCc1c[nH]cn1 (centres undefined)
C20 [1]: 2 uM l-1 and 5 uM l-1
Activity [20]: Blocked
Activity [21]: Not blocked

NCCc1c[nH]cn1 [HISTAMINE]
ED50 [3]: 2.7 mg/kg
dP/dt [4]: 132
EC50 [24]: 0.24 µM
Activity [7]: Active
Activity [9]: inactive
EC50 [29]: 0.98 µM
C20 [12]: 0.42 uM l-1

O=C(NCCNCCc1c[nH]cn1)c1ccccc1
C20 [1]: >66 uM l-1

CN(CC/C=C/c1ccccc1)CCc1c[nH]cn1
Activity [20]: Blocked
Activity [21]: Not blocked

CCN(CCc1c[nH]cn1)C(C)CCc1ccc(O)cc1 (centres undefined)
C20 [1]: 4 uM l-1 and 6 uM l-1
Activity [28]: Blocked
Activity [20]: Blocked

CC(=O)NCCNCCc1c[nH]cn1
C20 [1]: 46 uM l-1 and 85 uM l-1

CCCCCCC(=O)NCCc1c[nH]cn1
ED50 [3]: 5.9 mg/kg
Change [30]: 197%
Change [31]: 33%
Change [32]: 41%
dP/dt [16]: 146
EC50 [17]: Not reached
C20 [1]: 7.3 uM l-1
Activity [27]: Not blocked
Activity [28]: Blocked
EC50 [11, 40]: 50.6 µM
Change [33]: 160%

CCCN(CCc1c[nH]cn1)C(C)CCc1ccc(O)cc1 (centres undefined)
C20 [1]: 4.9 uM l-1
Activity [28]: Blocked
Activity [20]: Blocked

c1coc(CNCCc2c[nH]cn2)c1
C20 [1]: 27 uM l-1
Activity [20]: Blocked

Cc1[nH]cnc1CCNCCNC(=O)c1ccncc1
C20 [34]: Not reached

COc1ccc(CCNCCc2c[nH]cn2)cc1OC
Activity [28]: Blocked
Activity [20]: Blocked

O=C(c1ccccc1)N1CCC(NCCc2c[nH]cn2)CC1
C20 [1]: >27 uM l-1

NC(C/C=C/c1ccccc1)CCc1c[nH]cn1 (centres undefined)
C20 [35]: Not reached

Cc1[nH]cnc1CCNCCN
C20 [34]: Not reached

Cc1[nH]cnc1CCNCCNC(=O)c1ccccc1
C20 [1]: 27 uM l-1

CN(CCc1c[nH]cn1)Cc1ccco1
ED50 [3]: 15.3 mg/kg
Change [14]: 51%
Change [36]: -8%
Change [15]: -22%
dP/dt [16]: -6
EC50 [17]: Not reached
C20 [1]: 6.7 uM l-1
Change [18]: 221%
Activity [27]: Not blocked
Activity [28]: Blocked
EC50 [11]: 165 uM l-1

NC(C/C=C/c1ccccc1)Cc1c[nH]cn1 (centres undefined)
EC50 [2]: 184 uM l-1
Change [37]: 45%
Change [38]: 5%
dP/dt [16]: 68
C20 [1]: 13 uM l-1
Change [39]: 169%
Activity [27]: Not blocked
Activity [28]: Blocked
EC50 [11, 40]: 7.23 µM
ED50 [19]: inactive

Cc1[nH]cnc1CCNCCNC(=O)N1CCOCC1
C20 [1]: >90 uM l-1

Source: ChEMBL document CHEMBL1125114, “Cardiotonic agents. 6. Histamine analogues as potential cardiovascular selective H2 agonists” (J Med Chem, 1990)
